CDK5 p35 inh = inhibitors of human CDK5/p35 kinase, primary screen, biochemical, single concentration; hit rate 0.01% among 330,000; Recombinant CDK5/p35, ADP-Glo luminescence, 60 min; inhibition, % at 10 µM; Cyclin-dependent kinase 5 (Homo sapiens) + Cyclin-dependent kinase 5 activator 1 (Homo …;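 active means highest replicate inhibition of at least 50% and at least 75% of replicates reaching 50%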
Rtt109 HAT inh = inhibitors of C. albicans Rtt109/Vps75 HAT, primary screen, biochemical, ThioGlo CoA-SH fluorescence, plate reader; purified Rtt109/Vps75, 4 h; inhibition, % at 34.9 µM; hit rate 0.16% among 330,000;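 active means inhibition of at least 50% in every replicate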
CAL PDZ FP-1 = untagged CAL PDZ binding inhibitors, primary screen, biochemical, fluorescence polarization, HTS; purified CAL PDZ, TMR-peptide fluorescence polarization, 1 h; Golgi-associated PDZ and coiled-coil motif-containing protein (Homo sapiens), Q9HD26; hit rate 0.92% among 300,000; inhibition, % at 24.9 µM;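 active means mean inhibition of at least 30% with at least half of replicates also reaching 30%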
dFosB act = activators of delta FosB homodimer, primary screen, biochemical, fluorescence polarization, TAMRA-CDK5 oligo, single point | Protein FosB (Mus musculus), P13346 | purified delta FosB; percent of positive-control signal above neutral wells | activation, % at 25 µM | hit rate 0.99% among 340,000 | AID 493131, 2011;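 active means mean activation above about 17%, with every replicate also reaching it, limit read from the data, passing the limit was not always enough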
Target sequence (P13346 whole entry, looked up): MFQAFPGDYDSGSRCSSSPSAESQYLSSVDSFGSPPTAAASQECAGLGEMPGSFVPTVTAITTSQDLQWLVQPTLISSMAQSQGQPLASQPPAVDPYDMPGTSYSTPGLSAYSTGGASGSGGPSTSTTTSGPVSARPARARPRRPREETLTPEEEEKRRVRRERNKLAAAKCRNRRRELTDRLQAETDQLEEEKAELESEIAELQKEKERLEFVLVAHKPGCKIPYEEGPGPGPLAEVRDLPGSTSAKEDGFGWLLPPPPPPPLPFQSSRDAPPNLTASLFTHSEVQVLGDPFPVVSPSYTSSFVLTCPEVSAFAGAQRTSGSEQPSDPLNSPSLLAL
Dyrk1A ADPGlo = rat Dyrk1A kinase inhibitors, primary screen, biochemical, single point, plate reader; inhibition, % at 12.5 µM; hit rate 0.43% among 310,000; ADP-Glo luminescence, NFATc1 peptide; Dual specificity tyrosine-phosphorylation-regulated kinase 1A (Rattus norvegicus), Q63470; in the data active means inhibition above about 50%
CAL PDZ FP-2 = CAL PDZ peptide-binding inhibitors, primary screen, biochemical, fluorescence polarization, Cer-tagged CAL PDZ, HTS; Golgi-associated PDZ and coiled-coil motif-containing protein (Homo sapiens), Q9HD26; purified CAL PDZ, TMR-peptide fluorescence polarization, 1 h; inhibition, % at 20 µM; hit rate 0.02% among 330,000;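 active means highest replicate inhibition of at least 40%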
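Assay system – tagged CAL PDZ protein CerCALP, purified · Timing – 1 h at RT · Compound – single point, 20 µM · Measured by – fluorescence polarization from S- and P-plane intensities, G-factor corrected · Evaluation – inhibition from polarization loss · Probe or stimulus – TMR reporter peptide T*-PRC34 · Buffer or medium – pH 7.4 phosphate-saline buffer, reducing agent, detergent, IgG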
Of the large screens only hits and unclear results are named; the others gave an inactive call. The list is not random: actives were taken first. Their share in the collection is about 2.2%.

Cn1c(N)c(C(=O)COC(=O)CC2CC3CCC2C3)c(=O)n(C)c1=O (stereo not given)	CAL PDZ FP-1 87.5
CN(C(=O)c1cc2ccccc2oc1=O)C1(C)CCS(=O)(=O)C1 (stereo not given)	CAL PDZ FP-1 47.4
COc1ccc(NC(=S)Nc2ccc(S(=O)(=O)N3CCOCC3)cc2)c(OC)c1	none
COc1ccccc1N1CCN(C(=O)C(=O)c2cn(CC(=O)N3CCOCC3)c3ccccc23)CC1	none
Nc1ccc(OCCCc2c(N)nc(N)nc2N)cc1	dFosB act 21
CN(CC(=O)Nc1ccc(F)cc1)C(=O)COc1ccccc1Cc1ccccc1	Rtt109 HAT inh 51
Cc1ccc(N(C)C(=O)C2CCCN2S(=O)(=O)c2cccc3nsnc23)cc1 (stereo not given)	CAL PDZ FP-1 70
Cc1ccc(NC(=O)/C=C/c2ccc(Cl)cc2)nc1	none
Cc1c(NC(=O)c2cc(-c3ccc(O)cc3)on2)c(=O)n(-c2ccccc2)n1C	CAL PDZ FP-1 35
Clc1ccc2c(N/N=C/c3cccnc3)ccnc2c1	none
Cc1nc(CN(C)C(=O)C2CCC(=O)N(CCc3cccc(F)c3)C2)cs1 (stereo not given)	CAL PDZ FP-1 57
OC1CCCC1NCc1ccnc2cc(Cl)ccc12 (stereo not given)	none
CCn1c(SCC(=O)Nc2nonc2C)nnc1-c1ccoc1C	none (no result: CAL PDZ FP-2)
Cc1ccc(NC(=O)CC2SC(=O)NC2=O)cc1 (stereo not given)	none
CCOc1ccccc1NC(=O)Cn1nnc(C(=O)Nc2ccccc2Cl)c1N	none
N#C/C(=C\c1c(Cl)cccc1Cl)c1nn(-c2ccccc2)c(-n2cccc2)c1C#N	Rtt109 HAT inh 56
Cc1cccc(CC(=O)NCC(=O)NCc2cc(=O)n(C)c(=O)n2C)c1	CAL PDZ FP-1 62.1
CC(C)(C)N(C(=O)Cn1nnc(-c2ccc(F)cc2)n1)C(C(=O)NC1CCCC1)c1ccncc1 (stereo not given)	CAL PDZ FP-1 36
CC(C)C(C(=O)Nc1cccnc1)N1C(=O)c2ccccc2C1=O (stereo not given)	Rtt109 HAT inh 53
COCCn1cnc2c(c1=O)c1nc3ccccc3nc1n2/N=C/c1cccc(OC)c1	CAL PDZ FP-1 34 (no result: Dyrk1A ADPGlo)
CCOC(=O)Cn1c(C)[n+](CC(=O)c2ccccc2)c2ccccc21	Rtt109 HAT inh 54.7
CCCC(=O)Nc1ccc(C(=O)NNC(=S)NC(=O)c2cccs2)cc1	Rtt109 HAT inh 60.5
CS(=O)(=O)C1=NN2C(=N)/C(=C\c3ccc(OC(=O)c4ccco4)cc3)C(=O)N=C2S1	Rtt109 HAT inh 56.6
CCCN1CCN(S(=O)(=O)c2ccc3c(c2)CCC(=O)N3)CC1	CAL PDZ FP-1 46
C/C(=N\NC(=S)Nc1c(C)cccc1C)c1ccc(OC(F)F)cc1	none
CC(C)(C)N(CC#CCC1(O)c2ccccc2-c2ccccc21)CCO	none
COc1ccc(S(=O)(=O)N2CCN(C(=O)COc3ccccc3)CC2)cc1	none
Cc1cc(C)n(C(=O)c2cccc(S(=O)(=O)N3CCCCC3)c2)n1	none
O=C(OCc1cc2ccccc2[nH]c1=O)C1CCCCC1	none (no result: CAL PDZ FP-2)
CCCc1c(C)nc(N2CCN(c3ccccc3OC)CC2)[nH]c1=O	CAL PDZ FP-1 54.9
Cc1ccc(NC(=O)CC2=NC(=O)C(CC(=O)Nc3ccccc3C)S2)cc1 (stereo not given)	dFosB act 34.1
CCc1cc(C(=O)Nc2nc(-c3ccccn3)cs2)sc1C	none (no result: Dyrk1A ADPGlo)
CC(C)(C)c1ccc(OCc2cnc(Cl)s2)cc1	none
CC(C)CNC(=O)C(=O)NC1CCCC1	none
O=C1CCN(Cc2ccco2)C(=S)N1	none
CN1CCN(C(=O)c2cc(Cl)cc(Cl)c2)CC1	CAL PDZ FP-1 63.9 (no result: CAL PDZ FP-2)
